Measured values of several laboratories.
Each line is one published result; the experiments were not run side by side.
KIT L576P: Mast/stem cell growth factor receptor Kit (KIT, Homo sapiens, UniProt P10721, L576P)
KIT D816H: Mast/stem cell growth factor receptor Kit (KIT, Homo sapiens, UniProt P10721, D816H)
KIT V559D/V654A: Mast/stem cell growth factor receptor Kit (KIT, Homo sapiens, UniProt P10721, V559D/V654A)
KIT V559D: Mast/stem cell growth factor receptor Kit (KIT, Homo sapiens, UniProt P10721, V559D)
KIT A829P: Mast/stem cell growth factor receptor Kit (KIT, Homo sapiens, UniProt P10721, A829P)

| SMILES | target | effect on | technique | tested at | remaining binding [%] |
| --- | --- | --- | --- | --- | --- |
| O=C(Nc1c[nH]nc1C(=O)NC1CCNCC1)c1cc(F)cc(F)c1 | KIT L576P | binding | competition with immobilised ligand | 1 µM | 100 |
| CNC(=O)c1ccc(Nc2ncc(C(F)(F)F)c(NCc3nccnc3N(C)S(C)(=O)=O)n2)cc1 | KIT L576P | cell-free assay | competition with immobilised ligand | 0.1 µM | 86 |
| N[C@@H]1CCN(c2nccc(-c3cnn4ncccc34)n2)C1 | KIT D816H | binding | – | 1 µM | 100 |
| Cc1cnc(Nc2ccc(C(=O)N3CCC(N4CCCC4)CC3)cc2)nc1-c1cc2ccccc2s1 | KIT V559D/V654A | binding | competition with immobilised ligand | 1 µM | 29 |
| Nc1ncc2c(n1)-c1c([nH]c3ccc(C#CC4CC4)cc13)CCCC2 | Mast/stem cell growth factor receptor Kit (KIT, Homo sapiens, UniProt P10721) | binding | competition with immobilised ligand | 1 µM | 95 |
| CNC(=O)[C@@H]1CC[C@@H](n2c(-c3ccc4cnccc4c3)nc3ccc(C(=O)NCc4cccc(C(N)=O)c4)cc32)C1 | KIT D816H | binding | competition with immobilised ligand | 1 µM | 100 |
| O=S(=O)(NC1CCC(c2cc(F)ccc2F)(S(=O)(=O)c2ccc(Cl)cc2)CC1)C(F)(F)F (stereo not drawn) | KIT L576P | cell-free assay | competition with immobilised ligand | 1 µM | 100 |
| CN(CCCC(F)(F)F)c1nccc(-c2cnn3ncccc23)n1 | KIT V559D | binding | – | 1 µM | 100 |
| O=c1nc(-c2ccccn2)sc2ccccc12 | KIT A829P | binding | competition with immobilised ligand | 1 µM | 100 |
| CN(C)c1nccc(-c2cnn3ncccc23)n1 | KIT V559D/V654A | binding | – | 1 µM | 100 |
| O=C(c1ccc(Nc2ncc(Cl)c(-c3ccc(Cl)s3)n2)cc1)N1CCC(N2CCCC2)CC1 | Mast/stem cell growth factor receptor Kit (KIT, Homo sapiens, UniProt P10721, D816V) | binding | competition with immobilised ligand | 1 µM | 17 |
| CN(c1ccnc(CNc2nc(Nc3ccc4c(c3)CC(=O)N4)ncc2C(F)(F)F)n1)S(C)(=O)=O | KIT V559D | cell-free assay | competition with immobilised ligand | 1 µM | 75 |
| COc1cnc(Nc2cccc(S(N)(=O)=O)c2)nc1N1CCN(c2ccccc2)CC1 | Mast/stem cell growth factor receptor Kit (KIT, Homo sapiens, UniProt P10721, T670I/V559D) | binding | competition with immobilised ligand | 1 µM | 97 |
| c1cncc(-c2cccc(Nc3nccc(NC4CCCCC4)n3)c2)c1 | KIT V559D | binding | competition with immobilised ligand | 10 µM | 1.2 |
| C=CC(=O)N1CCC(C(=O)NCC(=O)N2CCN(c3nc(-c4cnc(N)nc4C(F)F)nc(N4CCOCC4)n3)CC2)CC1 | KIT A829P | binding | competition with immobilised ligand | 1 µM | 100 |
| C[C@H]1CCN(c2nccc(-c3cnn4ncccc34)n2)C1 | KIT L576P | binding | – | 1 µM | 67 |
| Cc1nc(C2CCN(C(=O)c3ccc(OC(F)(F)F)cc3N)CC2)c2ncc(N3CCN(C)CC3)cc2n1 | KIT L576P | cell-free assay | competition with immobilised ligand | 1 µM | 87 |
| CN(C)c1nccc(-c2cnc3ncccn23)n1 | KIT A829P | binding | – | 1 µM | 54 |
| C[C@H](c1ccc(F)cc1)N(Cc1cccc(C(=O)O)c1)C(=O)c1cnc2ccccc2c1 | KIT V559D | cell-free assay | competition with immobilised ligand | 1 µM | 92 |
| O=C(c1ccc(Nc2ncc(Cl)c(-c3cc4ccccc4s3)n2)cc1)N1CCC(N2CCCC2)CC1 | KIT V559D | binding | competition with immobilised ligand | 1 µM | 6.6 |
| CCN1CCN(Cc2ccc(C(=O)Nc3ccc(C)c(Oc4ccc5c(c4)CC(=O)N5)c3)cc2C(F)(F)F)CC1 | KIT V559D/V654A | binding | competition with immobilised ligand | 1 µM | 24 |
